The values that follow come from the array DNA melting data of Ke et al. (doi:10.1101/2024.01.08.574731).

The nature of data set [1]: folding enthalpy; higher = less favourable; fluorescence melt of hairpins on a sequencing array, two-state fit. The following applies: sodium 0.088 M. In a few lines:
(§1)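 On a sequenced MiSeq flow cell, library hairpins with annealed Cy3 and quencher oligos were imaged for Cy3 fluorescence in 2.5 °C steps up to 60 °C, in 50 mM Na-HEPES pH 8.0, 25 mM NaCl. Normalisation used pre-quench Cy3 and control constructs. Bootstrapped two-state fits gave melting temperature and folding enthalpy, combined by inverse variance across four replicates and with fitted temperatures raised by 9.35 °C to match UV melts.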

The nature of data set [2]: melting temperature; fluorescence melt of hairpins on a sequencing array, two-state fit, raised by 9.35 °C to match UV melts. The following applies: sodium 0.088 M. In a few lines: as §1

For the sequence GGAAACGAAAGTTCTTCC ((((((....)))..))), the folding enthalpy in data set [1] is -14.9 kcal/mol. Also, the Tm in data set [2] is 32.2 °C.

For GGAAACGAAAGTTGATCC ((((((....)))..))), the folding enthalpy in data set [1] is -14.5 kcal/mol. In data set [2], the Tm was 29.3 °C.

As to GGAAACGAAAGTTTGTCC ((((((....)))..))), in data set [1], the folding enthalpy is -18.8 kcal/mol. Moreover, the Tm in data set [2] was found to be 27.4 °C.

GGAAAGACGAAAGTCTCC (((..(((....)))))): the folding enthalpy in data set [1] was -14.5 kcal/mol. In data set [2], the Tm came to 36.4 °C.

As for GGAAAGCGAAAGCTGTCC (((.(((....))).))), the folding enthalpy in data set [1] is -23.8 kcal/mol. In addition, the Tm in data set [2] was determined as 53.9 °C.

With GGAAAGGGAAACTTTTCC (((((.(....).))))), the folding enthalpy in data set [1] was -18.8 kcal/mol. Moreover, in data set [2], the Tm amounted to 38.4 °C.

Take GGAAATGCGAAAGCATCC (((..(((....)))))): the folding enthalpy in data set [1] was -11.7 kcal/mol. The Tm in data set [2] is 37.1 °C.

With GGAAATGGAAACACTTCC ((((.((....)).)))), in data set [1], the folding enthalpy was -31.5 kcal/mol. In addition, the Tm in data set [2] turned out to be 30.2 °C.

Regarding GGAAATGGAAACATTCCC ((.((((....)))).)), the folding enthalpy in data set [1] was -25.1 kcal/mol. In data set [2], the Tm turned out to be 33.1 °C.

As to GGAAATGGAAACATTTCC (((((((....))))))), in data set [1], the folding enthalpy is -41.5 kcal/mol. Also, the Tm in data set [2] turned out to be 56.5 °C.

Consider GGAACAACGAAAGTTTCC (((..(((....)))))), for which the folding enthalpy in data set [1] is -15.5 kcal/mol. Also, the Tm in data set [2] was determined as 29.9 °C.

With GGAACACGAAAGTGATCC (((.(((....))).))), in data set [1], the folding enthalpy is -28.5 kcal/mol. In data set [2], the Tm is 52.7 °C.

As to GGAACCCCGAAAGGGTCC (((..(((....)))))), in data set [1], the folding enthalpy was -15.5 kcal/mol. Besides, the Tm in data set [2] is 45.9 °C.

In the case of GGAACCCGAAAGGGTCC (((.(((....)))))), the folding enthalpy in data set [1] is -15.8 kcal/mol. Moreover, the Tm in data set [2] stood at 59.7 °C.

Regarding GGAACCGAAAGGTCGTCC ((((((....)))..))), the folding enthalpy in data set [1] was -10.8 kcal/mol. For the same sequence, the Tm in data set [2] amounted to 31.4 °C.

Turning to GGAACCGAAAGGTGCTCC ((((((....)))..))), the folding enthalpy in data set [1] was -12.5 kcal/mol. In data set [2], the Tm turned out to be 38.8 °C.

As to GGAACCGAAAGGTGTCC ((((((....))).))), the folding enthalpy in data set [1] was -17.7 kcal/mol. Besides, the Tm in data set [2] turned out to be 47.5 °C.

For the sequence GGAACCGGAAACGATTCC ((((.((....)).)))), in data set [1], the folding enthalpy is -31.3 kcal/mol. Further, in data set [2], the Tm amounted to 42.8 °C.

Take GGAACGCGAAAGCGCTCC (((.(((....))).))): the folding enthalpy in data set [1] is -28.2 kcal/mol. Besides, the Tm in data set [2] amounted to 55.8 °C.

For GGAACGGCGAAAGCCTCC (((..(((....)))))), the folding enthalpy in data set [1] was -10.3 kcal/mol. Besides, in data set [2], the Tm stood at 31.6 °C.

For the sequence GGAACGGGAAACCATTCC ((((.((....)).)))), the folding enthalpy in data set [1] was -30.2 kcal/mol. Besides, the Tm in data set [2] worked out at 35.9 °C.

On to GGAACGGGAAACCGTTTC (.(((((....))))).), for which, in data set [1], the folding enthalpy was -24.5 kcal/mol. In addition, in data set [2], the Tm was 49.7 °C.

As to GGAACTCGAAAGAGCTCC (((.(((....))).))), the folding enthalpy in data set [1] was -33.9 kcal/mol. Further, in data set [2], the Tm amounted to 48.2 °C.

Consider GGAACTGGAAACAGTTCC (((((((....))))))), for which the folding enthalpy in data set [1] was -42.7 kcal/mol. Moreover, in data set [2], the Tm was 65.7 °C.

With GGAACTGGAAACGGTTTC (.(((.(....).))).), the folding enthalpy in data set [1] was -17.9 kcal/mol. Moreover, the Tm in data set [2] was 30.4 °C.

In the case of GGAAGACCGAAAGGTTCC (((..(((....)))))), the folding enthalpy in data set [1] is -16 kcal/mol. Moreover, the Tm in data set [2] was 37.4 °C.

Turning to GGAAGAGGAAACTCTCCC ((.((((....)))).)), the folding enthalpy in data set [1] is -18.2 kcal/mol. For the same sequence, the Tm in data set [2] was 32.9 °C.

GGAAGCCGAAAGGCATCC (((.(((....))).))): in data set [1], the folding enthalpy was -21.9 kcal/mol. The Tm in data set [2] came to 56.1 °C.

On to GGAAGCCGAAAGGCGTCC (((.(((....))).))), for which the folding enthalpy in data set [1] is -14.6 kcal/mol. The Tm in data set [2] stood at 61.6 °C.

Consider GGAAGCGAAAGCTATTCC ((((((....)))..))), for which the folding enthalpy in data set [1] is -14.1 kcal/mol. The Tm in data set [2] stood at 35.8 °C.

Turning to GGAAGCGAAAGCTCGTCC ((((((....)))..))), the folding enthalpy in data set [1] is -11.6 kcal/mol. Further, the Tm in data set [2] came out at 29.5 °C.

For the sequence GGAAGCGAAAGCTGCTCC ((((((....)))..))), the folding enthalpy in data set [1] was -11.8 kcal/mol. In addition, the Tm in data set [2] is 37.9 °C.

For GGAAGCGAAAGCTGTCC ((((((....))).))), the folding enthalpy in data set [1] is -14.5 kcal/mol. In addition, the Tm in data set [2] was found to be 47.4 °C.

Take GGAAGCGAAAGCTTATCC ((((((....)))..))): in data set [1], the folding enthalpy is -9.74 kcal/mol. Moreover, the Tm in data set [2] was determined as 34.6 °C.

On to GGAAGCTCGAAAGAGTCC (((..(((....)))))), for which, in data set [1], the folding enthalpy is -11.6 kcal/mol. In data set [2], the Tm turned out to be 26.2 °C.

In the case of GGAAGGAAACTTCC (((((....))))), in data set [1], the folding enthalpy was -24.1 kcal/mol. Further, the Tm in data set [2] is 46 °C.
